This note sets out measurements from ChEMBL document CHEMBL4390674, “Defining Structure-Functional Selectivity Relationships (SFSR) for a Class of Non-Catechol Dopamine D1 Receptor Agonists” (J Med Chem, 2019).

Molecules are shown by their SMILES. Active and inactive are the calls of the source. The rule behind the calls is not given here. A value given as a limit tells only on which side of the number the result lay.

The target of data set [1] is T1, D(1A) dopamine receptor (Homo sapiens, UniProt P21728). Description: Agonist activity at recombinant human D1 receptor expressed in HEK29T cells assessed as induction of stimulatory G-protein-mediated cAMP accumulation at 10'4M measured after 15 mins by Glosensor-based FLIPR assay relative to dopamine. It counts as functional, cell-based. The method in brief:
(§1)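 GloSensor-22F cAMP biosensor in HEK293T cells co-expressing human D1, seeded in DMEM + 1% dialyzed FBS; next day GloSensor reagent equilibrated ≥15 min at room temperature in HBSS/20 mM HEPES pH 7.4, then drug added in HBSS/HEPES/0.1% BSA/0.01% ascorbic acid. Luminescence read after 15 min; normalized to dopamine maximum (100%); sigmoidal fit; maximum tested 10⁻⁴ M; ≥3 experiments in triplicate.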
(Changes in cAMP serve as a functional read-out for many G protein-coupled receptors.)

Data set [2] concerns the target T1, D(1A) dopamine receptor. Nature of the data set: Agonist activity at recombinant C-terminal RLuc8-fused human D1 receptor expressed in HEK29T cells co-expressing N-terminal Venus-tagged beta-arrestin2 assessed as increase in beta-arrestin2 recruitment at 10^-4M measured after 15 mins in presence of coelenterazine H by BRET assay. Type of data set: cell-based. On the technique in general: Arrestin recruitment assays detect the binding of arrestin to an activated receptor.

Data set [3] addresses T1, D(1A) dopamine receptor. Nature of the data set: Agonist activity at recombinant C-terminal RLuc8-fused human D1 receptor expressed in HEK29T cells co-expressing N-terminal Venus-tagged beta-arrestin2 assessed as increase in beta-arrestin2 recruitment at 10^-4M measured after 15 mins in presence of coelenterazine H by BRET assay relative to dopamine. It counts as cell-based.

The target of data set [4] is T1, D(1A) dopamine receptor. Nature of the data set: Agonist activity at recombinant human D1 receptor expressed in HEK29T cells assessed as induction of stimulatory G-protein-mediated cAMP accumulation at 10'4M measured after 15 mins by Glosensor-based FLIPR assay. Type of data set: functional, cell-based. The method in brief: as §1
The target of data set [5] is T1, D(1A) dopamine receptor. Nature of the data set: Agonist activity at recombinant C-terminal RLuc8-fused human D1 receptor expressed in HEK29T cells co-expressing N-terminal Venus-tagged beta-arrestin2 assessed as increase in beta-arrestin2 recruitment measured after 15 mins in presence of coelenterazine H by BRET assay. Type of data set: cell-based. As to conditions: read-out: EC50.

The target in data set [6] is T1, D(1A) dopamine receptor. Description: Agonist activity at recombinant human D1 receptor expressed in HEK29T cells assessed as induction of stimulatory G-protein-mediated cAMP accumulation measured after 15 mins by Glosensor-based FLIPR assay. Type of data set: functional, cell-based. In a few lines:
as §1

The target in data set [7] is T1, D(1A) dopamine receptor. Nature of the data set: Agonist activity at recombinant C-terminal RLuc8-fused human D1 receptor expressed in HEK29T cells co-expressing N-terminal Venus-tagged beta-arrestin2 assessed as increase in beta-arrestin2 recruitment measured after 15 mins in presence of coelenterazine H by BRET assay relative to dopamine. Type of data set: cell-based.

Data set [8] concerns the target T1, D(1A) dopamine receptor. Description: Agonist activity at recombinant human D1 receptor expressed in HEK29T cells assessed as induction of stimulatory G-protein-mediated cAMP accumulation measured after 15 mins by Glosensor-based FLIPR assay relative to dopamine. It counts as functional, cell-based. In a few lines: as §1
Data set [9] concerns the target T1, D(1A) dopamine receptor. Nature of the data set: Bias factor, transduction co-efficient for agonist activity at recombinant human D1 receptor expressed in HEK29T cells assessed as induction of stimulatory G-protein-mediated cAMP accumulation to agonist activity at recombinant C-terminal RLuc8-fused human D1 receptor expressed in HEK29T cells co-expressing N-terminal Venus-tagged beta-arrestin2 assessed as increase in beta-arrestin2 recruitment. It counts as functional, cell-based. In a few lines: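 Dopamine as full-agonist reference; transduction coefficients log(τ/KA) for Gs-cAMP (GloSensor) and β-arrestin2 (BRET) computed relative to dopamine and averaged across experiments; bias factor derived by Kenakin method from the difference between Gs and β-arrestin2 coefficients.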

Data set [10] is described as follows: Ratio of drug level in brain to plasma in Swiss albino mouse at 50 mg/kg, ip measured up to 4 hrs by LC-MC/MS analysis. Type of data set: ADME, organism-based. In a few lines: (§2)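 Male Swiss Albino mice (nine), 50 mg/kg i.p. in 5% NMP/5% Solutol HS-15/90% saline; plasma and brain taken from three mice per time point at 0.5, 1.5 and 4 h; brain homogenized 2:1 in ice-cold PBS pH 7.4; LC-MS/MS quantitation (LLOQ 1.01 ng/mL plasma, 3.03 ng/g brain); noncompartmental analysis.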

A short description of data set [11]: Cmax in Swiss albino mouse brain at 50 mg/kg, ip measured up to 4 hrs by LC-MC/MS analysis. It counts as ADME, organism-based. Also on record: dose 50 mg/kg, route intraperitoneal. In a few lines:
as §2

Data set [12] is described as follows: Cmax in Swiss albino mouse plasma at 50 mg/kg, ip measured up to 4 hrs by LC-MC/MS analysis. Type of data set: ADME, organism-based. The arrangement: dose 50 mg/kg, route intraperitoneal. In a few lines:
as §2

Data set [13] can be described thus: Toxicity in Swiss albino mouse at 50 mg/kg, ip measured up to 4 hrs. As to conditions: in vivo. Type of data set: organism-based.

T1 sequence (P21728 whole entry): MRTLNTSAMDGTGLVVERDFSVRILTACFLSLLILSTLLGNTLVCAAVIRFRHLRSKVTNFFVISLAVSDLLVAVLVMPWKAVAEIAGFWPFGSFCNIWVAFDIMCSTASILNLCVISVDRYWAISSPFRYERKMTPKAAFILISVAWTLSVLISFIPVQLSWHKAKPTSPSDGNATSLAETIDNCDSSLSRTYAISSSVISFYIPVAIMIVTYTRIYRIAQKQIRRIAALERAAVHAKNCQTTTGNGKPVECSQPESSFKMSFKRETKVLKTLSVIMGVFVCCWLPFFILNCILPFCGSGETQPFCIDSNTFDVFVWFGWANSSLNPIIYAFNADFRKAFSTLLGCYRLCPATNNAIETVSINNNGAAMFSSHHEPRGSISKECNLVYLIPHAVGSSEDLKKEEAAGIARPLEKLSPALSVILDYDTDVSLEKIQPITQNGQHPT

Broadly, the Emax is the maximal effect, on the per cent scale that the assay sets. Take `FC(F)(F)c1cc(-c2cccc3nccn23)ccc1Oc1nccc2occc12`: the Emax entry at D(1A) dopamine receptor [1] and on D(1A) dopamine receptor [3] was “inactive” in each case. The result at D(1A) dopamine receptor [2] and at D(1A) dopamine receptor [4] was inactive.

For the molecule `Cc1cc(Oc2nccc3occc23)cc(C)c1-c1cccc2nccn12`, the Emax result on D(1A) dopamine receptor [1] and on D(1A) dopamine receptor [3] was “inactive” throughout. For the same molecule, the result on D(1A) dopamine receptor [2] and on D(1A) dopamine receptor [4] was inactive.

For `Cc1ncc2nccn2c1-c1ccc(Oc2nccc3occc23)c(C(F)(F)F)c1`, the Emax result at D(1A) dopamine receptor [1] and on D(1A) dopamine receptor [3] was “inactive” each time. Further, the outcome at D(1A) dopamine receptor [2] and on D(1A) dopamine receptor [4] was inactive.

The EC50 is the midpoint of the concentration-response curve. For `FC(F)(F)c1cc(Oc2cc(N3CCCCC3)ccn2)ccc1-c1cccc2nccn12`, at D(1A) dopamine receptor [1], the Emax result was “inactive”. The outcome on D(1A) dopamine receptor [4] was inactive. Besides, at D(1A) dopamine receptor [5], the EC50 was greater than 10 µM.

As for `Cc1cc(Oc2nccc3occc23)ccc1-c1c(C)nc2cnccn12`, the EC50 at D(1A) dopamine receptor [6] stood at 0.0058 µM; on D(1A) dopamine receptor [5], 2.6 µM. Also, the Emax at D(1A) dopamine receptor [7] stood at 89%; on D(1A) dopamine receptor [8], 63%. Moreover, at D(1A) dopamine receptor [9], the fold change (FC) amounted to 4.1.

The term Cmax denotes the highest concentration seen after dosing. Turning to `Nc1cc(Oc2nccc3occc23)ccc1-c1cccc2nccn12`, the BPR in data set [10] fell in the range of 1.2 to 1.6. Besides, the EC50 was found to be 0.01 µM on D(1A) dopamine receptor [6] and 0.79 µM at D(1A) dopamine receptor [5]. The Cmax in data set [11] and in data set [12] was 100 µM throughout. Further, the Emax worked out at 54% at D(1A) dopamine receptor [7] and 91% at D(1A) dopamine receptor [8]. Besides, the Activity entry in [13] was “Non-Toxic”. Moreover, the fold change (FC) at D(1A) dopamine receptor [9] stood at 1.7.
